We go through 16 molecules from ChEMBL document CHEMBL2424619, “Small-molecule ligands of methyl-lysine binding proteins: optimization of selectivity for L3MBTL3” (J Med Chem, 2013).

Test [1] has as its target T1, Lethal(3)malignant brain tumor-like protein 3 (Homo sapiens, UniProt Q96JM7).
T1 sequence (Q96JM7 whole entry): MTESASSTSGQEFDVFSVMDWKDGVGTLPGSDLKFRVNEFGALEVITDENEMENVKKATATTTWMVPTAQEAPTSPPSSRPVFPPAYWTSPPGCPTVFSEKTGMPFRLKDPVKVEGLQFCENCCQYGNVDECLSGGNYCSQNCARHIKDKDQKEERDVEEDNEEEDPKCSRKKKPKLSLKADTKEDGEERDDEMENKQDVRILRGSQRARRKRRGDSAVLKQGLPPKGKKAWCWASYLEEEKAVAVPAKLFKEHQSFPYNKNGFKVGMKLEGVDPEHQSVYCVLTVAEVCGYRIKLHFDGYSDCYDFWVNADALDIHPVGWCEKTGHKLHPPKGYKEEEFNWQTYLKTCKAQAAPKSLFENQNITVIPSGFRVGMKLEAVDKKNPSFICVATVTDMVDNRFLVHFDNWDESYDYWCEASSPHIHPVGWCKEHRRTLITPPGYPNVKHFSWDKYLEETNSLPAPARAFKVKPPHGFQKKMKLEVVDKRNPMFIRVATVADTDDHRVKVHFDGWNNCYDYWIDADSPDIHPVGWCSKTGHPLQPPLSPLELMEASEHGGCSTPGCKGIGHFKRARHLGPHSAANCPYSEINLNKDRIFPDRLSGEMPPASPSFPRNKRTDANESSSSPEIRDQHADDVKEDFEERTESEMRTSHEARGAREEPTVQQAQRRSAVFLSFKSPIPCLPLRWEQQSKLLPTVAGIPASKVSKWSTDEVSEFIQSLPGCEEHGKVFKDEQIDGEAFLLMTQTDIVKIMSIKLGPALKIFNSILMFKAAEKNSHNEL
In words: Inhibition of L3MBTL3 (unknown origin) after 30 mins by AlphaScreen assay. Summed up:
(§1)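 AlphaScreen competition with histone peptide. Compounds in 3-fold, 10-point dilutions, top 10 or 30 μM; buffer 20 mM Tris pH 8.0, 25 mM NaCl, 2 mM DTT, 0.05% Tween-20. Protein-peptide mix 30 min RT, then streptavidin donor plus nickel-chelate acceptor beads (GST acceptor beads for GST-tagged PHF23, JARID1A) 30 min RT dark. Protein-free His6-biotin peptide counterscreen.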
(In general: Bead proximity is the source of the signal in Alpha formats.)

The target in test [2] is TP53-binding protein 1 (Homo sapiens, UniProt Q12888). As to the kind of experiment: Inhibition of 53BP1 (unknown origin) after 30 mins by AlphaScreen assay. Summed up: (§2)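 AlphaScreen competition with histone peptide. Compounds in 3-fold, 10-point dilutions, top 10 or 30 μM; buffer 20 mM Tris pH 8.0, 25 mM NaCl, 2 mM DTT, 0.05% Tween-20. Protein-peptide mix 30 min RT, then streptavidin donor plus nickel-chelate acceptor beads (GST acceptor beads for GST-tagged PHF23, JARID1A) 30 min RT dark. […] Protein-free His6-biotin peptide counterscreen.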
TP53-binding protein 1, sequence (Q12888 whole entry): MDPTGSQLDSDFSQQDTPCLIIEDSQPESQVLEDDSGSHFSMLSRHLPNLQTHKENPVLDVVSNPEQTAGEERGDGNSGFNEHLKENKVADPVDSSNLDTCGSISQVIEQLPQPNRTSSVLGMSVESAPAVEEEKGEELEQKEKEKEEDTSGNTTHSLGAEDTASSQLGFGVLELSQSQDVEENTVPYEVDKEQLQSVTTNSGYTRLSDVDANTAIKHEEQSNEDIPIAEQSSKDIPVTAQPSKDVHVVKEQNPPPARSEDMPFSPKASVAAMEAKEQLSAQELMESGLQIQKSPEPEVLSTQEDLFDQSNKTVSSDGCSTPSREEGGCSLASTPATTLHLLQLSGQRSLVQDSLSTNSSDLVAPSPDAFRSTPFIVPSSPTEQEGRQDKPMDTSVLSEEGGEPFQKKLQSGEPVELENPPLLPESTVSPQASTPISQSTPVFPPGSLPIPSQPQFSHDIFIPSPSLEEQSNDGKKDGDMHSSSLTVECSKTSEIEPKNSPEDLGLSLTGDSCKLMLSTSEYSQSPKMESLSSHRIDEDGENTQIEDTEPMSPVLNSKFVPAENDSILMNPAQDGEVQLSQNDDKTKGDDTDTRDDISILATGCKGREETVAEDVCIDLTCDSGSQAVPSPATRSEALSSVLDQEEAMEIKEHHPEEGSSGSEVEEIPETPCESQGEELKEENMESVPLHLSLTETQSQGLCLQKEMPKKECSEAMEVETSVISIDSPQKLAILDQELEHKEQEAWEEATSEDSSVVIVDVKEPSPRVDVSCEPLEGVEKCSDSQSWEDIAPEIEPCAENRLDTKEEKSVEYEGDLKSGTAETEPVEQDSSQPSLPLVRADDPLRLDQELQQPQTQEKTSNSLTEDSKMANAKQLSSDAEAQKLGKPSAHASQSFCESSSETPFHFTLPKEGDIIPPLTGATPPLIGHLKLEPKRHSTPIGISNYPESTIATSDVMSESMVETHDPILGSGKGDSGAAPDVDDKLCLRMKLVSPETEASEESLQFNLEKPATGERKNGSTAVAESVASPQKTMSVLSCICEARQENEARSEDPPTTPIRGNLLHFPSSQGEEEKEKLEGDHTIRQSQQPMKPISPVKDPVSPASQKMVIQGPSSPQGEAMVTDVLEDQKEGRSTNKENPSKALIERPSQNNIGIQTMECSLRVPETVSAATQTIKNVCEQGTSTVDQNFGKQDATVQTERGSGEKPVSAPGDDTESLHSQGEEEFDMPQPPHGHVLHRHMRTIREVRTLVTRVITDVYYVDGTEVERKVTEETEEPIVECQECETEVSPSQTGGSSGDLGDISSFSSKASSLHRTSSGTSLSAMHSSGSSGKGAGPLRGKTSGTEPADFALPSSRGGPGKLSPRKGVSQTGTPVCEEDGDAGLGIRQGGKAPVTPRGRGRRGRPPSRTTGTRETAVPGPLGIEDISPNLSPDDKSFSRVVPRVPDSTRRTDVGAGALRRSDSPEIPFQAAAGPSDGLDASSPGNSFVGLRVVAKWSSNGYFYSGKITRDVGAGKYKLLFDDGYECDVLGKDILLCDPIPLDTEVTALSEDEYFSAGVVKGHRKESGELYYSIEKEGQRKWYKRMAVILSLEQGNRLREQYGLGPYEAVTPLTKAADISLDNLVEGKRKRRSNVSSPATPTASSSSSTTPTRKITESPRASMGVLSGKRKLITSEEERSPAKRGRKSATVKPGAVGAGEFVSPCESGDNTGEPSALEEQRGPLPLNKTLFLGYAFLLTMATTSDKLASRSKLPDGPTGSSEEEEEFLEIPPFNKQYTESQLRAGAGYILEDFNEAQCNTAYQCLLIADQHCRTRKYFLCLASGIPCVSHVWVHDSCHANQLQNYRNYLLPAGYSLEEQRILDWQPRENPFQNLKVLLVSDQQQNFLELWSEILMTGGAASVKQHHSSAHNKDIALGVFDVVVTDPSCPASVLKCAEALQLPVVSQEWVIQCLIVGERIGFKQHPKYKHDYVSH

The target in test [3] is T2, E3 ubiquitin-protein ligase UHRF1 (Homo sapiens, UniProt Q96T88).
T2 sequence (Q96T88 whole entry): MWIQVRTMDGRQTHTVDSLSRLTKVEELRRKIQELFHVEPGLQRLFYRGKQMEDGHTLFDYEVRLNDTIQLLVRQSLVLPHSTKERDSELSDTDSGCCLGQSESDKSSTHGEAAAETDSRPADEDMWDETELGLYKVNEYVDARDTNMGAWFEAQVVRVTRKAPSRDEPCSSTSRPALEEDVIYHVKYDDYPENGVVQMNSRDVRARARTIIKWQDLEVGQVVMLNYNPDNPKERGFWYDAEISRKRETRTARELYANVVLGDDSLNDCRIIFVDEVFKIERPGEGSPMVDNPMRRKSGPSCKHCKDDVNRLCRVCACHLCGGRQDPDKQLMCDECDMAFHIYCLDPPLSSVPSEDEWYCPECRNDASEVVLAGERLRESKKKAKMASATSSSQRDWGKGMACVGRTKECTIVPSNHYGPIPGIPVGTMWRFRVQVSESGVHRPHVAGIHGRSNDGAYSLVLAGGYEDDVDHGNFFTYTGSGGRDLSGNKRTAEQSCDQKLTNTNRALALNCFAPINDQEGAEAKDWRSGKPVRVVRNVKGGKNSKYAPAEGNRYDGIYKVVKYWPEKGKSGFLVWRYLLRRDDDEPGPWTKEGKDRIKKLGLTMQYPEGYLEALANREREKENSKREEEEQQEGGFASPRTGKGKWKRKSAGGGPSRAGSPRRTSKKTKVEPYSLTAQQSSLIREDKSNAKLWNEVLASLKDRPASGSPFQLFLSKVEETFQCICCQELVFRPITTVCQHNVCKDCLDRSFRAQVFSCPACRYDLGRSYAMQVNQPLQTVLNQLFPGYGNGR
As to the kind of experiment: Inhibition of UHRF1 (unknown origin) after 30 mins by AlphaScreen assay. Summed up:
as §2

Test [4] has as its target MBT domain-containing protein 1 (Homo sapiens, UniProt Q05BQ5). In words: Inhibition of MBTD1 (unknown origin) after 30 mins by AlphaScreen assay. Summed up: as §1
Test [5] concerns the target T3, Lethal(3)malignant brain tumor-like protein 4 (Homo sapiens, UniProt Q8NA19).
T3 sequence (Q8NA19 whole entry): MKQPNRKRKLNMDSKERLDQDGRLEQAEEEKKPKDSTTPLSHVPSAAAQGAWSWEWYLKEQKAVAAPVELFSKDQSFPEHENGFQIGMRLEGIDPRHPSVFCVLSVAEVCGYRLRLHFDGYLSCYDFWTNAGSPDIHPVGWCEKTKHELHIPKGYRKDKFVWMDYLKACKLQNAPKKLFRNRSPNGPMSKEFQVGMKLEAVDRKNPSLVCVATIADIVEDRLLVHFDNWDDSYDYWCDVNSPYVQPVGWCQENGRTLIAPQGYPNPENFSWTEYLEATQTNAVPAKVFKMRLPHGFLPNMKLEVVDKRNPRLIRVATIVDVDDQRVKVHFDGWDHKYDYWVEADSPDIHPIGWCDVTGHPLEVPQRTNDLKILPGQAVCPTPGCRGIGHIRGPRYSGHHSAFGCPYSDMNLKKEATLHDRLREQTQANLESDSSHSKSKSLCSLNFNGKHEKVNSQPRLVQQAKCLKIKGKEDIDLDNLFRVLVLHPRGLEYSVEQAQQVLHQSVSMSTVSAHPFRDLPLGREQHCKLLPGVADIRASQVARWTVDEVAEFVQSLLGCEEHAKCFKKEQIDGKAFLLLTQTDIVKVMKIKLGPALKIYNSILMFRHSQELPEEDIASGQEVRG
In words: Inhibition of L3MBTL4 (unknown origin) after 30 mins by AlphaScreen assay. Summed up: as §1

In test [6] the target is PHD finger protein 23 (Homo sapiens, UniProt Q9BUL5). As to the kind of experiment: Inhibition of PHF23 (unknown origin) after 30 mins by AlphaScreen assay. In a few lines:
as §1

Test [7] has as its target T1, Lethal(3)malignant brain tumor-like protein 3. As to the kind of experiment: Inhibition of L3MBTL3 (unknown origin) using H4K20me2 as substrate after 30 mins by LNCE-TR-FRET assay.

As a reminder, the IC50 is the midpoint of a concentration-inhibition curve. Lower therefore signals higher potency.

Structures are written as SMILES.

MBT domain-containing protein 1, sequence (Q05BQ5 whole entry, the tested form may be a part): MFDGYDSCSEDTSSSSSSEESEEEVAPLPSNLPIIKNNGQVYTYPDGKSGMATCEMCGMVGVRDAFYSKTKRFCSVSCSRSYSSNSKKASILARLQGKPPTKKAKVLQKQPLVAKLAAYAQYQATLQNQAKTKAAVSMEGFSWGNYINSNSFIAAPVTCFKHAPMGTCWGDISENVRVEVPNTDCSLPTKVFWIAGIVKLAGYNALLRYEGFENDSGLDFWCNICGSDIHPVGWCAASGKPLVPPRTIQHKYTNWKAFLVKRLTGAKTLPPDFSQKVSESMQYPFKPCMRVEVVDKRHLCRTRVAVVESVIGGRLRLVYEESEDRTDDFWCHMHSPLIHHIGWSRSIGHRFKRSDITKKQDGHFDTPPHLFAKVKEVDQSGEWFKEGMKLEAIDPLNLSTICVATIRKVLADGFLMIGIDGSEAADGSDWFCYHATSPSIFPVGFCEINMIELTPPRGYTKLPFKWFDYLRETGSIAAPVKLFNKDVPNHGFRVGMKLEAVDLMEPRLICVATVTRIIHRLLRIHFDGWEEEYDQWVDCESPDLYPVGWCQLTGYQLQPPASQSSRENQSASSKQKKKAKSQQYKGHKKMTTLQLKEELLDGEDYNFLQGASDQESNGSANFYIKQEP
PHD finger protein 23, sequence (Q9BUL5 whole entry): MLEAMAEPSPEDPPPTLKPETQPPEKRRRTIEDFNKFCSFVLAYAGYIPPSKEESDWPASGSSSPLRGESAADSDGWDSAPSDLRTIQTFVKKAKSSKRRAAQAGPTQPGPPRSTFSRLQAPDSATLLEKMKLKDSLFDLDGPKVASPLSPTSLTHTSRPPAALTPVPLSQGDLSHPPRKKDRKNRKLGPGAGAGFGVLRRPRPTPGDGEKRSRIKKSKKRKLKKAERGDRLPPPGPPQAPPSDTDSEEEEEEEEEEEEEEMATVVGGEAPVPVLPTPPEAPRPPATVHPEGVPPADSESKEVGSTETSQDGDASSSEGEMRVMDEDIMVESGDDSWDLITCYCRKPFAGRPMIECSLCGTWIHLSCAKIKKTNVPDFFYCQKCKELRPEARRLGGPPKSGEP

For the molecule `O=C(c1cccc(C(=O)N2CCC(N3CCCC3)CC2)c1)N1CCC(N2CCCC2)CC1`, the IC50 in test [1] is 0.36 µM; in test [2], > 10 µM; in test [3], > 10 µM; in test [4], > 10 µM; in test [5], > 10 µM; in test [6], > 10 µM. In test [7], this molecule came in with an IC50 of 0.29 µM.

In the case of `CN(C)C1CCN(C(=O)c2ccc(C(=O)N3CCC(N4CCCC4)CC3)cc2)CC1`, the half-inhibitory concentration (IC50) was 0.31 µM in test [1]; > 10 µM in test [2]; > 10 µM in test [3]; > 10 µM in test [4]; > 10 µM in test [5]; > 10 µM in test [6]. The same molecule returned an IC50 in test [7] of 0.18 µM.

`O=C(c1ccc(C(=O)N2CCC(N3CCCC3)CC2)cc1)N1CCC(C2CCNCC2)CC1`: the 50% inhibitory concentration (IC50) in test [1] is 0.74 µM; in test [2], > 10 µM; in test [3], > 10 µM; in test [4], > 10 µM; in test [5], > 10 µM; in test [6] it was > 10 µM. The molecule also showed an IC50 in test [7] of 0.8 µM.

Consider `O=C(c1ccc(C(=O)N2CCC(N3CCCC3)C2)cc1)N1CCC(N2CCCC2)CC1` (configuration not stated), for which the half-maximal inhibitory concentration (IC50) in test [1] was 0.25 µM; in test [2], > 10 µM; in test [3], > 10 µM; in test [4] it was > 10 µM; in test [5], > 10 µM; in test [6] it was > 10 µM. Besides, inhibition in test [7] was half-maximal at 0.22 µM (IC50).

In the case of `O=C(c1ccc(C(=O)N2CCC(N3CCCCC3)CC2)cc1)N1CCC(N2CCCCC2)CC1`, the concentration for half-maximal inhibition (IC50) in test [1] is > 10 µM; in test [2], > 10 µM; in test [3], > 10 µM; in test [4] it was 4.9 µM; in test [5] it was > 10 µM; in test [6], > 10 µM. Also, the 50% inhibitory concentration (IC50) in test [7] was > 10 µM.

On to `O=C(c1ccc(C(=O)N2CCC(N3CCCC3)CC2)nc1)N1CCC(N2CCCC2)CC1`, for which the IC50 in test [1] is 0.11 µM; in test [2], > 10 µM; in test [3] it was > 10 µM; in test [4] it was > 10 µM; in test [5], > 10 µM; in test [6], > 10 µM. Besides, it took 0.061 µM to reach half-maximal inhibition in test [7] (IC50).

Regarding `O=C(c1ccc(C(=O)N2CCC(N3CCCC3)CC2)c(Oc2ccccc2)c1)N1CCC(N2CCCC2)CC1`, the IC50 in test [1] is 0.058 µM; in test [2], > 10 µM; in test [3] it was > 10 µM; in test [4], 9.3 µM; in test [5] it was > 10 µM; in test [6], > 10 µM. Besides, the concentration for half-maximal inhibition (IC50) in test [7] came out at 0.053 µM.

Take `O=C(c1ccc2cc(C(=O)N3CCC(N4CCCC4)CC3)ccc2c1)N1CCC(N2CCCC2)CC1`: the 50% inhibitory concentration (IC50) in test [1] is 0.69 µM; in test [2], > 10 µM; in test [3], > 10 µM; in test [4] it was > 10 µM; in test [5], > 10 µM; in test [6], > 10 µM. This molecule also registered a half-maximal inhibitory concentration (IC50) in test [7] of 0.45 µM.

As to `CCN1Cc2ccc(NC(=O)c3ccc(C(=O)N4CCC(N5CCCC5)CC4)cc3)cc2C1`, the IC50 in test [1] was 0.37 µM; in test [2], > 10 µM; in test [3], > 10 µM; in test [4] it was > 10 µM; in test [5], > 10 µM; in test [6] it was > 10 µM. This molecule returned an IC50 in test [7] of 0.35 µM.

Consider `O=C(c1ccc(C(=O)N2CCC(N3CCCC3)CC2)s1)N1CCC(N2CCCC2)CC1`, for which the IC50 was 0.096 µM in test [1]; > 10 µM in test [2]; > 10 µM in test [3]; > 10 µM in test [4]; > 10 µM in test [5]; > 10 µM in test [6]. Also, inhibition in test [7] was half-maximal at 0.068 µM (IC50).

Consider `CN(C)C1CCN(C(=O)c2ccc(C(=O)N3CCC(N(C)C)CC3)cc2)CC1`, for which the concentration for half-maximal inhibition (IC50) in test [1], in test [2], in test [3], in test [4], in test [5] and in test [6] was > 10 µM each time. Also, it took 8 µM to reach half-maximal inhibition in test [7] (IC50).

In the case of `O=C(c1ccccc1C(=O)N1CCC(N2CCCC2)CC1)N1CCC(N2CCCC2)CC1`, the concentration for half-maximal inhibition (IC50) in test [1] is 1.1 µM; in test [2], 4.7 µM; in test [3], > 10 µM; in test [4], > 10 µM; in test [5] it was > 10 µM; in test [6], > 10 µM. In addition, the IC50 in test [7] turned out to be 0.35 µM.

`O=C(c1ccc(S(=O)(=O)N2CCC(N3CCCC3)CC2)cc1)N1CCC(N2CCCC2)CC1`: the IC50 was 0.099 µM in test [1]; > 10 µM in test [2]; > 10 µM in test [3]; 5.4 µM in test [4]; > 10 µM in test [5]; > 10 µM in test [6]. This molecule also yielded an IC50 in test [7] of 0.097 µM.

Turning to `O=C(c1ccc(C(=O)N2CCC(C3CCCN3)CC2)cc1)N1CCC(C2CCCN2)CC1` (configuration not stated), the half-maximal inhibitory concentration (IC50) in test [1] was 0.64 µM; in test [2], > 10 µM; in test [3], > 10 µM; in test [4], 4 µM; in test [5], > 10 µM; in test [6] it was > 10 µM. 0.8 µM corresponded to half-maximal inhibition in test [7] (IC50).

On to `O=C(c1ccc(C(=O)N2CCC(N3CCOCC3)CC2)cc1)N1CCC(N2CCCC2)CC1`, for which the IC50 in test [1] was 1.5 µM; in test [2], > 10 µM; in test [3] it was > 10 µM; in test [4] it was > 10 µM; in test [5], > 10 µM; in test [6], > 10 µM. In addition, the half-inhibitory concentration (IC50) in test [7] worked out at 1.1 µM.

With `O=C(NCCCN1CCCC1)c1ccc(C(=O)N2CCC(N3CCCC3)CC2)cc1`, the half-maximal inhibitory concentration (IC50) was 0.68 µM in test [1]; > 10 µM in test [2]; > 10 µM in test [3]; > 10 µM in test [4]; > 10 µM in test [5]; > 10 µM in test [6]. The molecule also came in with an IC50 in test [7] of 0.34 µM.
